Article PMC8451688 (Journal of Enzyme Inhibition and Medicinal Chemistry, 2021)
Read-outs that look alike come from different tables or passages of the source. One block for each molecule: values may come before it.

Assays:
A549 cells [1] = experiment: cells; format: cell-based, human; conditions: mean of triplicate; for IC50 (%inhibition ± SD) A549: Table 3
PC-3 cells = format: cell-based, human; conditions: Table 3; MTT; mean of triplicate
NRK-52E cells = format: cell-based; conditions: Table 3; normal rat kidney cell line; MTT
HepG2 cells = format: cell-based, human; conditions: Table 3; MTT; mean of triplicate
A549 cells [2] = experiment: Cell cycle analysis by PI flow cytometry; format: cell-based, human; conditions: 24 h
Outline: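 A549 cells were treated for 24 h with test compound at 0, 4 or 8 µM, with 0.1% DMSO as control. Cells were collected and washed twice in cold PBS, then fixed in cold 70% ethanol overnight at 4 °C. They were treated with 1 mg/mL RNase A for 30 min at 37 °C, stained with PI for 30 min at 4 °C in the dark, and analysed by flow cytometry.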

[3] = Homo sapiens, A549, read-out: IC50 A549, MTT

IC50 (A549 cells [1]; [3]): 11.3 ± 1.5 µM | IC50 (%inhibition ± SD) A549 (A549 cells [1]; MTT): 11.3 ± 1.50% | IC50 (%inhibition ± SD) PC-3 (PC-3 cells): 21.7 ± 2.89% | IC50 (%inhibition ± SD) HepG2 (HepG2 cells): 24.7 ± 8.91%
Molecule: O=C(CN1C(=O)/C(=C/c2ccccc2)SC1=S)Nc1ccccc1 [I1, (Z)-2–(5-benzylidene-4-oxo-2-thioxothiazolidin-3-yl)-N-phenylacetamide]
IC50 (%inhibition ± SD) NRK-52E (NRK-52E cells): 13.1 ± 3.58%

IC50 (A549 cells [1]; read-out: IC50 A549, MTT): 22.7 ± 5.45 µM
Molecule: O=C(CN1C(=O)/C(=C/c2ccccc2F)SC1=S)Nc1ccccc1 [I2, (Z)-2–(5-(2-fluorobenzylidene)-4-oxo-2-thioxothiazolidin-3-yl)-N-phenylacetamide]

IC50 (A549 cells [1]; [3]): 15.8 ± 3.03 µM
Molecule: O=C(CN1C(=O)/C(=C/c2ccccc2O)SC1=S)Nc1ccccc1 [I4, (Z)-2–(5-(2-hydroxybenzylidene)-4-oxo-2-thioxothiazolidin-3-yl)-N-phenylacetamide]

IC50 (A549 cells [1]; [3]): 13.4 ± 5.03 µM | IC50 (%inhibition ± SD) A549 (A549 cells [1]; MTT): 13.4 ± 5.03% | IC50 (%inhibition ± SD) HepG2 (HepG2 cells): 36.4 ± 8.00%
Molecule: COc1ccccc1/C=C1\SC(=S)N(CC(=O)Nc2ccccc2)C1=O [I5, (Z)-2–(5-(2-methoxybenzylidene)-4-oxo-2-thioxothiazolidin-3-yl)-N-phenylacetamide]
IC50 (%inhibition ± SD) NRK-52E (NRK-52E cells): 17.4 ± 4.57%

IC50 (A549 cells [1]; [3]): 22.9 ± 2.07 µM
Molecule: O=C(CN1C(=O)/C(=C/c2cccc([N+](=O)[O-])c2)SC1=S)Nc1ccccc1 [I6, (Z)-2–(5-(3-nitrobenzylidene)-4-oxo-2-thioxothiazolidin-3-yl)-N-phenylacetamide]

IC50 (A549 cells [1]; [3]): 29.6 ± 3.72 µM
Molecule: O=C(CN1C(=O)/C(=C/c2cccc(F)c2)SC1=S)Nc1ccccc1 [I7, (Z)-2–(5-(3-fluorobenzylidene)-4-oxo-2-thioxothiazolidin-3-yl)-N-phenylacetamide]

IC50 (A549 cells [1]; [3]): 31 ± 2.21 µM
Molecule: O=C(CN1C(=O)/C(=C/c2cccc(Cl)c2)SC1=S)Nc1ccccc1 [I8, (Z)-2–(5-(3-chlorobenzylidene)-4-oxo-2-thioxothiazolidin-3-yl)-N-phenylacetamide]

IC50 (A549 cells [1]; [3]): 42.8 ± 6.5 µM
Molecule: O=C(CN1C(=O)/C(=C/c2cccc(O)c2)SC1=S)Nc1ccccc1 [I10, (Z)-2–(5-(3-hydroxybenzylidene)-4-oxo-2-thioxothiazolidin-3-yl)-N-phenylacetamide]

IC50 (A549 cells [1]; [3]): 23.6 ± 3 µM
Molecule: O=C(CN1C(=O)/C(=C/c2ccc([N+](=O)[O-])cc2)SC1=S)Nc1ccccc1 [I12, (Z)-2–(5-(4-nitrobenzylidene)-4-oxo-2-thioxothiazolidin-3-yl)-N-phenylacetamide]

IC50 (A549 cells [1]; [3]): 20.1 ± 3.13 µM
Molecule: O=C(CN1C(=O)/C(=C/c2ccc(C(F)(F)F)cc2)SC1=S)Nc1ccccc1 [I13, (Z)-2-(4-oxo-2-thioxo-5-(4-(trifluoromethyl)benzylidene)thiazolidin-3-yl)-N-phenylacetamide]

IC50 (A549 cells [1]; [3]): 18.8 ± 3.31 µM
Molecule: O=C(CN1C(=O)/C(=C/c2ccc(F)cc2)SC1=S)Nc1ccccc1 [I14, (Z)-2–(5-(4-fluorobenzylidene)-4-oxo-2-thioxothiazolidin-3-yl)-N-phenylacetamide]

IC50 (%inhibition ± SD) PC-3 (PC-3 cells): 17.6 ± 2.51% | IC50 (%inhibition ± SD) HepG2 (HepG2 cells): 20.6 ± 5.19%
Molecule: O=C(CN1C(=O)/C(=C/c2ccc(Cl)cc2)SC1=S)Nc1ccccc1 [I15, (Z)-2–(5-(4-chlorobenzylidene)-4-oxo-2-thioxothiazolidin-3-yl)-N-phenylacetamide]
IC50 (%inhibition ± SD) NRK-52E (NRK-52E cells): 15.1 ± 2.45%

IC50 (A549 cells [1]; [3]): 16.8 ± 3.66 µM
Molecule: O=C(CN1C(=O)/C(=C/c2ccc(O)cc2)SC1=S)Nc1ccccc1 [I16, (Z)-2-(5-(4-hydroxybenzylidene)-4-oxo-2-thioxothiazolidin-3-yl)-N-phenylacetamide]

IC50 (A549 cells [1]; [3]): 20.7 ± 3.33 µM
Molecule: CC(C)c1ccc(/C=C2\SC(=S)N(CC(=O)Nc3ccccc3)C2=O)cc1 [I17, (Z)-2-(5-(4-isopropylbenzylidene)-4-oxo-2-thioxothiazolidin-3-yl)-N-phenylacetamide]

IC50 (%inhibition ± SD) PC-3 (PC-3 cells): 18.1 ± 3.68% | IC50 (%inhibition ± SD) HepG2 (HepG2 cells): 18.8 ± 5.40%
Molecule: CCOc1ccc(/C=C2\SC(=S)N(CC(=O)Nc3ccccc3)C2=O)cc1 [I19, (Z)-2-(5-(4-ethoxybenzylidene)-4-oxo-2-thioxothiazolidin-3-yl)-N-phenylacetamide]
IC50 (%inhibition ± SD) NRK-52E (NRK-52E cells): 11.0 ± 3.10%

IC50 (A549 cells [1]; [3]): 36.9 ± 1.36 µM
Molecule: O=C(CN1C(=O)/C(=C/c2ccc(Cl)cc2Cl)SC1=S)Nc1ccccc1 [I21, (Z)-2-(5-(2,4-dichlorobenzylidene)-4-oxo-2-thioxothiazolidin-3-yl)-N-phenylacetamide]

IC50 (A549 cells [1]; [3]): 15.7 ± 0.98 µM
Molecule: O=C(CN1C(=O)/C(=C/C2CC2)SC1=S)Nc1ccccc1 [I23, (Z)-2-(5-(cyclopropylmethylene)-4-oxo-2-thioxothiazolidin-3-yl)-N-phenylacetamide]

IC50 (%inhibition ± SD) PC-3 (PC-3 cells): 25.1 ± 3.39%
Molecule: O=C(CN1C(=O)/C(=C/c2ccco2)SC1=S)Nc1ccccc1 [I24, (Z)-2-(5-(furan-2-ylmethylene)-4-oxo-2-thioxothiazolidin-3-yl)-N-phenylacetamide]
IC50 (%inhibition ± SD) NRK-52E (NRK-52E cells): 20.1 ± 2.12%

IC50 (A549 cells [1]; [3]): 16 ± 3.46 µM
Molecule: O=C(CN1C(=O)/C(=C/c2cccs2)SC1=S)Nc1ccccc1 [I25, (Z)-2–(4-oxo-5-(thiophen-2-ylmethylene)-2-thioxothiazolidin-3-yl)-N-phenylacetamide]

IC50 (A549 cells [1]; [3]): 20 ± 4.25 µM
Molecule: O=C(CN1C(=O)/C(=C/c2ccc[nH]2)SC1=S)Nc1ccccc1 [I26, (Z)-2-(5-((1H-pyrrol-2-yl)methylene)-4-oxo-2-thioxothiazolidin-3-yl)-N-phenylacetamide]

IC50 (A549 cells [1]; [3]): 17.3 ± 3.9 µM
Molecule: O=C(CN1C(=O)/C(=C/c2ccccn2)SC1=S)Nc1ccccc1 [I28, (Z)-2-(4-oxo-5-(pyridin-2-ylmethylene)-2-thioxothiazolidin-3-yl)-N-phenylacetamide]

IC50 (A549 cells [1]; [3]): 26.4 ± 8 µM
Molecule: O=C(CN1C(=O)/C(=C/c2ccncc2)SC1=S)Nc1ccccc1 [I29, (Z)-2-(4-oxo-5-(pyridin-4-ylmethylene)-2-thioxothiazolidin-3-yl)-N-phenylacetamide]

IC50 (A549 cells [1]; [3]): 22.1 ± 3.41 µM
Molecule: COc1cccc(NC(=O)CN2C(=O)/C(=C/c3ccccc3)SC2=S)c1 [I30, (Z)-2-(5-benzylidene-4-oxo-2-thioxothiazolidin-3-yl)-N-(3-methoxyphenyl)acetamide]

IC50 (A549 cells [1]; [3]): 39.1 ± 5.62 µM
Molecule: COc1cccc(NC(=O)CN2C(=O)/C(=C/C3CC3)SC2=S)c1 [I32, (Z)-2–(5-(cyclopropylmethylene)-4-oxo-2-thioxothiazolidin-3-yl)-N-(3-methoxyphenyl)acetamide]

IC50 (A549 cells [1]; [3]): 46.5 ± 7.31 µM
Molecule: COc1cccc(NC(=O)CN2C(=O)/C(=C/c3ccco3)SC2=S)c1 [I33, (Z)-2–(5-(furan-2-ylmethylene)-4-oxo-2-thioxothiazolidin-3-yl)-N-(3-methoxyphenyl)acetamide]

IC50 (A549 cells [1]; [3]): 17.8 ± 3.75 µM
Molecule: COc1cccc(NC(=O)CN2C(=O)/C(=C/c3cccs3)SC2=S)c1 [I34, (Z)-N-(3-methoxyphenyl)-2–(4-oxo-5-(thiophen-2-ylmethylene)-2-thioxothiazolidin-3-yl)acetamide]

IC50 (A549 cells [1]; read-out: IC50 A549, MTT): 84.9 ± 9 µM
Molecule: (Z)-2-(5-(2-hydroxy-3-methoxybenzylidene)-4-oxo-2-thioxothiazolidin-3-yl)-N-phenylacetamide [I22]

IC50 (%inhibition ± SD) A549 (A549 cells [1]; MTT): 7.00 ± 1.06% | IC50 (A549 cells [1]; read-out: IC50 A549, MTT): 7 ± 1.06 µM | IC50 (%inhibition ± SD) PC-3 (PC-3 cells): 19.9 ± 5.56% | IC50 (%inhibition ± SD) HepG2 (HepG2 cells): 20.3 ± 2.93%
Molecule: (Z)-2-(5-(4-(dimethylamino)benzylidene)-4-oxo-2-thioxothiazolidin-3-yl)-N-phenylacetamide [I20]
IC50 (%inhibition ± SD) NRK-52E (NRK-52E cells): 14.7 ± 1.58% | percentage of cells in G2/M (A549 cells [2]; A549, 4 µM): 10.92% | percentage of cells in G2/M (A549 cells [2]; A549, 8 µM): 15.45%

IC50 (A549 cells [1]; read-out: IC50 A549, MTT): 51.3 ± 9.09 µM
Molecule: (Z)-2-(5-(cyclohex-2-en-1-ylmethylene)-4-oxo-2-thioxothiazolidin-3-yl)-N-phenylacetamide [I27]
